Results taken from ChEMBL document CHEMBL5137045, “Discovery of 2-(furan-2-ylmethylene)hydrazine-1-carbothioamide derivatives as novel inhibitors of SARS-CoV-2 main protease” (Eur J Med Chem, 2022).

Target: Replicase polyprotein 1ab (Severe acute respiratory syndrome coronavirus 2) (UniProt P0DTD1)
Experiment: Inhibition of SARS CoV-2 main protease at 50 uM using DABCYL-KTSAVLQSGFRKM-E(EDANS)-NH2 as substrate preincubated for 30 mins followed by substrate addition and measured after 20 mins relative to control
Conditions: time 50.0 min
Summary of the method: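 FRET protease assay in 40 mM PBS, 100 mM NaCl, 1 mM EDTA, 0.1% Triton, pH 7.3. M^pro (0.5 μM) was preincubated with inhibitor 30 min at room temperature, then 20 μM substrate was added. Cleavage fluorescence (ex 360/em 460 nm) was read for 20 min. This covers preliminary screening and IC50; IC50 from Hill1 fit.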

| Compound | inhibition [%] |
| --- | --- |
| Cc1c(/N=C/c2ccc(-c3cccc([N+](=O)[O-])c3)o2)c(=O)n(-c2ccccc2)n1C | < 20 |
| C=CCNC(=S)N/N=C/c1ccc(-c2ccccc2[N+](=O)[O-])o1 | 28.4 |
| NC(=S)N/N=C/c1ccc(-c2ccc3ccccc3c2)o1 | 54.1 |
| O=C(O)c1cccc(-c2ccc(/C=N/Nc3nc(N4CCCC4)nc(N4CCCC4)n3)o2)c1 | < 20 |
| O=[N+]([O-])c1cccc(-c2ccc(/C=N/NC(=S)Nc3ccccc3)o2)c1 | < 20 |
| O=C(O)c1ccc(-c2ccc(/C=N/NC(=S)NC3CCCCC3)o2)cc1 | 37.3 |
| O=C(O)c1ccc(-c2ccc(/C=N/NC(=S)Nc3ccc(Cl)cc3)o2)cc1 | 27.5 |
| O=C(O)c1cccc(-c2ccc(/C=c3/sc4nc5ccccc5n4c3=O)o2)c1 | < 20 |
| CCOC(=O)c1ccc(NC(=S)Nc2c(C)n(C)n(-c3ccccc3)c2=O)cc1 | < 20 |
| Nc1nonc1C(=O)N/N=C/c1ccc(-c2cccc([N+](=O)[O-])c2)o1 | 31.2 |
| Cc1c(-c2ccc(/C=N/NC(=O)Cn3c(-c4nonc4N)nc4ccccc43)o2)ccc([N+](=O)[O-])c1C | < 20 |
| Cc1c(NC(=S)NC(=O)c2ccc(Cl)cc2)c(=O)n(-c2ccccc2)n1C | < 20 |
| CC1=NN(c2ccc(C)c(Cl)c2)C(=O)/C1=C\c1ccc(-c2ccc(C(=O)O)cc2)o1 | < 20 |
| Cc1cccc(C(=O)NC(=S)Nc2c(C)n(C)n(-c3ccccc3)c2=O)c1 | < 20 |
| N=C1S/C(=C/c2ccc(-c3cccc(C(=O)O)c3)o2)C(=O)N1c1nonc1N | 30.3 |
| Cc1cc(-c2ccc(/C=N/NC(=O)C(NC(=O)Cc3ccco3)C(C)C)o2)cc([N+](=O)[O-])c1C (configuration not stated) | 62.8 |
| Nc1nonc1-c1nc2ccccc2n1CC(=O)N/N=C/c1ccc(-c2ccc([N+](=O)[O-])cc2)o1 | 30.1 |
| C=CCNC(=S)N/N=C/c1ccc(-c2cc(C(=O)O)cc(C(=O)O)c2)o1 | 34.2 |
| COc1cccc(C(=O)NCC(=O)N/N=C/c2ccc([N+](=O)[O-])o2)c1 | < 20 |

| Compound | inhibition [%] |
| --- | --- |
| O=C(O)c1ccc(-c2ccc(/C=N/NC(=S)Nc3cccc(C(F)(F)F)c3)o2)cc1 | 38.6 |
| COCc1c(Br)c(C)nc(OCC(=O)N/N=C/c2ccc(-c3cccc(C(=O)O)c3)o2)c1C#N | 32.9 |
| O=C(O)c1cccc(-c2ccc(/C=N/NC(=S)Nc3cccc(C(F)(F)F)c3)o2)c1 | 43 |
| Cc1c(NC(=S)NC(=O)c2cncc(Br)c2)c(=O)n(-c2ccccc2)n1C | < 20 |
| Cc1cc(-c2ccc(/C=N/NC(=O)Cn3c(-c4nonc4N)nc4ccccc43)o2)ccc1[N+](=O)[O-] | 42.9 |
| COc1cc([N+](=O)[O-])ccc1-c1ccc(/C=N/NC(=O)Cn2c3ccccc3c(=O)c3ccccc32)o1 | 26 |
| Cc1c(C(=O)N/N=C/c2ccc(-c3ccc(Cl)c(C(=O)O)c3)o2)sc(N)c1C#N | 35.8 |
| O=C(O)c1cc(N/N=C/c2ccc(-c3ccc(Cl)c(C(=O)O)c3)o2)ccc1Cl | 28.2 |
| Cc1c(NC(=S)NC(=O)COc2ccccc2)c(=O)n(-c2ccccc2)n1C | < 20 |
| Cc1cccc(C)c1OCC(=O)N/N=C/c1ccc([N+](=O)[O-])o1 | < 20 |
| Cc1c(NC(=S)N/N=C/c2ccccc2[N+](=O)[O-])c(=O)n(-c2ccccc2)n1C | < 20 |
| CC1=NN(c2cccc(C(=O)O)c2)C(=O)/C1=C\c1ccc(-c2cccc(C(=O)O)c2)o1 | 28.5 |
| Cc1ccc(C(=O)NC(=S)Nc2c(C)n(C)n(-c3ccccc3)c2=O)cc1 | < 20 |
| CNC(=S)N/N=C/c1ccc(-c2ccc(C(=O)O)cc2)o1 | 39.5 |
| O=C(Cn1c2ccccc2c(=O)c2ccccc21)N/N=C/c1ccc(-c2ccc([N+](=O)[O-])cc2Cl)o1 | 24.1 |
| O=C(N/N=C/c1ccc([N+](=O)[O-])o1)c1c[nH]c2ccccc12 | < 20 |
| O=C(N/N=C/c1ccc([N+](=O)[O-])o1)c1ccc(O)cc1O | < 20 |
| Cc1c(NC(=S)NCCCN(C)C)c(=O)n(-c2ccccc2)n1C | < 20 |
